# Experimental data from ChEMBL document CHEMBL4385606, “3,5,7-Substituted Pyrazolo[4,3- d]pyrimidine Inhibitors of Cyclin-Dependent Kinases and Their Evaluation in Lymphoma Models” (J Med Chem, 2019).
# The source made the active and inactive calls. No cut-off for these calls is given here.
# Key:
# Mus musculus [1] = assay: Ex vivo antitumor activity against human Mino cells xenografted NSG mouse assessed as cleavage of PARP1 at 5 to 10 mg/kg, iv measured after 24 hrs by immunoblotting analysis; format: functional, organism-based
# Outline: (§1)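 NSG mice bearing palpable s.c. tumors received a single i.v. dose (5 or 10 mg/kg) and were euthanized after 24 h. Excised tumors were filtered through 45 µm nylon mesh, lysed and run on SDS-PAGE, transferred to nitrocellulose, probed overnight with primary antibodies in PBS with 5% milk and 0.1% Tween 20, then peroxidase secondaries, with chemiluminescent detection.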
# Mus musculus [2] = assay: Ex vivo antitumor activity against Maver1 xenografted NSG mouse assessed as down regulation of XIAP expression at 10 mg/kg, iv measured after 24 hrs by immunoblotting analysis; format: functional, organism-based; outline: as §1
# Mus musculus [3] = assay: Ex vivo antitumor activity against Maver1 xenografted NSG mouse assessed as down regulation of MCL-1 expression at 10 mg/kg, iv measured after 24 hrs by immunoblotting analysis; format: functional, organism-based; outline: as §1
# JeKo-1 = assay: Antiproliferative activity against human JeKo1 cells assessed as growth inhibition measured after 72 hrs by calcein AM dye-based fluorescence assay; format: functional, cell-based; details: JeKo-1, 72 h
# Outline: (§2)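 Cells exposed in triplicate to six concentrations for 72 h; calcein AM added for 1 h, live-cell fluorescence read at 485/538 nm (ex/em). GI50 taken from dose-response curves.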
# Mus musculus [4] = assay: Ex vivo antitumor activity against human UPF1H cells xenografted NSG mouse decrease in phosphorylation of RNA polymerase 2 C-terminal domain at Ser 2 residue at 5 to 10 mg/kg, iv measured after 24 hrs by immunoblotting analysis; format: functional, organism-based
# Outline: (§3)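 Female NSG mice, 8-12 weeks old, implanted s.c. with lymphoma cells. Once tumors were palpable, mice received a single tail-vein i.v. dose (5 or 10 mg/kg) of compound dissolved in PBS. Mice were euthanized 24 h later. Tumors were excised, filtered through 45 µm nylon mesh and lysed, then proteins were analysed by immunoblotting.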
# HT = assay: Antiproliferative activity against human HT cells measured after 72 hrs by calcein AM dye-based fluorescence assay; format: functional; outline: as §2
# [5] = Antiproliferative activity against human UPF1H cells assessed as growth inhibition measured after 72 hrs by calcein AM dye-based fluorescence assay; format: functional, cell-based; outline: as §2
# Mus musculus [6] = assay: Ex vivo antitumor activity against human Mino cells xenografted NSG mouse assessed as increase in cleaved caspase 7 expression at 5 to 10 mg/kg, iv measured after 24 hrs by immunoblotting analysis; format: functional, organism-based; outline: as §1
# Mus musculus [7] = assay: Ex vivo antitumor activity against human UPF1H cells xenografted NSG mouse decrease in phosphorylation of RNA polymerase 2 C-terminal domain at Ser 5 residue at 5 to 10 mg/kg, iv measured after 24 hrs by immunoblotting analysis; format: functional, organism-based; outline: as §3
# Mus musculus [8] = assay: Ex vivo antitumor activity against Maver1 xenografted NSG mouse assessed as induction of PARP1 cleavage at 10 mg/kg, iv measured after 24 hrs by immunoblotting analysis; format: functional, organism-based; outline: as §1
# [9] = molecular target: Cyclin-dependent kinase 7 (Homo sapiens) (UniProt P50613); assay: Inhibition of CDK7 in human Mino cells assessed as decrease in phosphorylation of RNA polymerase 2 C-terminal domain at Ser 5 residue at 12.5 nM by immunoblotting analysis; format: cell-based; details: TDE = time-dependent effect
# Outline: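 MINO lymphoma cells were treated at 12.5 nM, with time points over 24 h. Lysates were separated by SDS-PAGE and blotted to nitrocellulose. Phospho-RNA polymerase II CTD (Ser2, Ser5) and phospho-Rb (Ser608, Ser780) were probed with primary antibodies overnight and peroxidase-conjugated secondaries. Detection was by chemiluminescence on a CCD camera.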
# Maver1 [10] = assay: Antitumor activity against human Maver1 cells xenografted in NSG mouse assessed as inhibition of tumor growth at 10 mg/kg, iv administered daily measured every day during compound dosing by caliper method; format: functional, organism-based
# Outline: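 Female NSG mice, 8-12 weeks old, given cells s.c.; once all had palpable tumors, daily i.v. tail-vein dosing at 10 mg/kg in PBS. Two perpendicular tumor diameters measured daily by caliper. Study ended when any mouse's tumor reached ≥2 cm. Groups: MINO n=10, MAVER-1 n=12, Hbl-2 n=8, VFN-M1 PDX n=10.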
# [11] = molecular target: Casein kinase I isoform delta (Homo sapiens, UniProt P48730); assay: Inhibition of CK1delta (unknown origin)
# OCI-Ly3 = assay: Antiproliferative activity against human OCI-LY3 cells assessed as growth inhibition measured after 72 hrs by calcein AM dye-based fluorescence assay; format: functional, cell-based; details: OCI-Ly3, 72 h; outline: as §2
# Homo sapiens [12] = organism: Homo sapiens; assay: Induction of apoptosis in human Mino cells assessed as effect on BCL-2 protein expression at 1.5 to 12.5 nM after 24 hrs by immunoblotting analysis; format: functional, cell-based
# Outline: (§4)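 Lymphoma cell lines were cultured as the providers instruct and exposed to compound at several doses or for several times. Lysates were run on SDS-PAGE and blotted to nitrocellulose. Blots were blocked, incubated overnight with primary antibodies diluted in PBS with 5% milk and 0.1% Tween 20, then with peroxidase-conjugated secondaries, and detected by chemiluminescence on a CCD camera.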
# Mus musculus [13] = assay: Ex vivo antitumor activity against patient derived VFN-M1 cells xenografted NSG mouse assessed as increase in cleaved caspase 7 expression at 10 mg/kg, iv measured after 24 hrs by immunoblotting analysis; format: functional, organism-based; outline: as §3
# HCT-116 = assay: Antiproliferative activity against human HCT116 cells assessed as growth inhibition measured after 72 hrs by calcein AM dye-based fluorescence assay; format: functional, cell-based; details: HCT-116, 72 h; outline: as §2
# HeLa = assay: Antiproliferative activity against human HeLa cells assessed as growth inhibition measured after 72 hrs by calcein AM dye-based fluorescence assay; format: functional, cell-based; outline: as §2
# Homo sapiens [14] = organism: Homo sapiens; assay: Induction of apoptosis in human Mino cells assessed as reduction in MCL1 expression at 12.5 nM after 2 to 24 hrs by immunoblotting analysis; format: functional, cell-based; outline: as §4
# [15] = molecular target: Cyclin-dependent kinase 9 (Homo sapiens) (UniProt P50750); assay: Inhibition of CDK9 in human Mino cells assessed as decrease in phosphorylation of Rb at Ser 608 residue at 12.5 nM by immunoblotting analysis; format: cell-based; details: TDE = time-dependent effect
# Outline: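 MINO lymphoma cells exposed to 12.5 nM for up to 24 h (time course). Lysates separated by SDS-PAGE, transferred to nitrocellulose, probed overnight with specific primary antibodies diluted in PBS with 5% milk and 0.1% Tween 20, then peroxidase-conjugated secondaries; chemiluminescence imaged with a CCD camera.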
# Mus musculus [16] = assay: Ex vivo antitumor activity against Maver1 xenografted NSG mouse assessed as effect on BCL-2 expression at 10 mg/kg, iv measured after 24 hrs by immunoblotting analysis; format: functional, organism-based; outline: as §1
# Maver1 [17] = assay: Induction of apoptosis in human Maver1 cells assessed as reduction in MCL1 expression at 1.5 to 12.5 nM after 24 hrs by immunoblot analysis; format: functional, cell-based; outline: as §4
# CCRF-CEM = assay: Antiproliferative activity against human CEM cells assessed as growth inhibition measured after 72 hrs by calcein AM dye-based fluorescence assay; format: functional, cell-based; outline: as §2
# [18] = molecular target: Cyclin-dependent kinase 2/cyclin E1 (Homo sapiens, UniProt P24941); assay: Inhibition of His-tagged CDK2/Cyclin-E1 (unknown origin) expressed in baculovirus infected Sf9 insect cells using histone H1 as substrate measured in presence of [gamma-33P]ATP; format: cell-based
# Cyclin-dependent kinase 7 (Homo sapiens), sequence (P50613 whole entry, the tested form may be a part): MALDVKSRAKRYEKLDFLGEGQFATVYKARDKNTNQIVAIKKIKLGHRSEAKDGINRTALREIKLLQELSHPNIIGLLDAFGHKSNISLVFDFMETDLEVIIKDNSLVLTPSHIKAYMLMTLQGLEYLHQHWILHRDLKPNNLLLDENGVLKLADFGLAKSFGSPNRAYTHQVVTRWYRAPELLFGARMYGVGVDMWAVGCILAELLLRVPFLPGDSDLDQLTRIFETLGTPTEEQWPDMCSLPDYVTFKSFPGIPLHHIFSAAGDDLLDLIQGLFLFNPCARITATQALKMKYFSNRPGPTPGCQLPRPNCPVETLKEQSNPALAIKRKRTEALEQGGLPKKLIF
# Cyclin-dependent kinase 9 (Homo sapiens), sequence (P50750 whole entry): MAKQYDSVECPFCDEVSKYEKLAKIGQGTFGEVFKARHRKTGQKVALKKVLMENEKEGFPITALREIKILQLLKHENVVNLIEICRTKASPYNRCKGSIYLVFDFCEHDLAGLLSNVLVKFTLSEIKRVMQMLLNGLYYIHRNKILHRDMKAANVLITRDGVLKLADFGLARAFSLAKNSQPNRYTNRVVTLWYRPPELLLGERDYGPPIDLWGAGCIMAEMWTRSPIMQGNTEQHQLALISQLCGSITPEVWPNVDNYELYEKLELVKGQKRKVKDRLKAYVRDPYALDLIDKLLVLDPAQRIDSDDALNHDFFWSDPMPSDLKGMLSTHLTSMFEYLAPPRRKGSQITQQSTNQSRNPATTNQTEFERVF
# Casein kinase I isoform delta, sequence (P48730 whole entry, canonical isoform): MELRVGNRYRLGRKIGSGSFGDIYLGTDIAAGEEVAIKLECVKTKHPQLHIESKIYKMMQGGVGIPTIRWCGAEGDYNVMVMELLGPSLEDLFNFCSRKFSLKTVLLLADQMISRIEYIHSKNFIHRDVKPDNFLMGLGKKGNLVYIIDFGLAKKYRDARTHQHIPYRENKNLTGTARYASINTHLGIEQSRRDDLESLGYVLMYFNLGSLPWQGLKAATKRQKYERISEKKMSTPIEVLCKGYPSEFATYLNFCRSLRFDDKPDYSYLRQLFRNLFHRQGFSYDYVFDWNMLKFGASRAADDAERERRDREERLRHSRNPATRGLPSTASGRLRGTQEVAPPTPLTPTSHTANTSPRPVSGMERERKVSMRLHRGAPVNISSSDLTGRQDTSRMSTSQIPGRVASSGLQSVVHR
smiles,measurement,setting,value
CC(C)c1n[nH]c2c(NCc3ccc(-c4ccccn4)cc3)nc(SCCN)nc12,Activity,Mus musculus [1],Active
same,Activity,Mus musculus [2],Active
same,Activity,Mus musculus [3],Active
same,GI50,JeKo-1,14 nM
same,IC50,JeKo-1,14 nM
same,Activity,Mus musculus [4],Active
same,GI50,HT,22 nM
same,GI50,[5],25 nM
same,IC50,[5],25 nM
same,Activity,Mus musculus [6],Active
same,Activity,Mus musculus [7],Active
same,Activity,Mus musculus [8],Active
same,inhibition,[9],Tde
same,TGI,Maver1 [10],Active
same,IC50,[11],45 nM
same,GI50,OCI-Ly3,7 nM
same,IC50,OCI-Ly3,7 nM
same,Activity,Homo sapiens [12],inactive
same,Activity,Mus musculus [13],Active
same,GI50,HCT-116,21.6 nM
same,IC50,HCT-116,22 nM
same,GI50,HeLa,21.6 nM
same,IC50,HeLa,17 nM
same,Activity,Homo sapiens [14],Active
same,inhibition,[15],Tde
same,Activity,Mus musculus [16],inactive
same,Activity,Maver1 [17],Active
same,GI50,CCRF-CEM,33 nM
same,IC50,CCRF-CEM,33 nM
same,IC50,[18],2 nM
